Experimental data from different studies.
Compare with care: the assays were run in different laboratories.
CYP1A2: Cytochrome P450 1A2 (CYP1A2, Homo sapiens, UniProt P05177)
SLCO1B1: Solute carrier organic anion transporter family member 1B1 (SLCO1B1, Homo sapiens, UniProt Q9Y6L6)
CYP3A4: Cytochrome P450 3A4 (CYP3A4, Homo sapiens, UniProt P08684)

With `Nc1ccc(S(=O)(=O)Nc2ccnn2-c2ccccc2)cc1` the inhibition was -9% (CYP1A2; enzyme activity, inhibitor; human, liver microsomes; 10 µM).
The IC50 of `CN(CCC(=O)O)C(=O)c1ccc2c(c1)CC[C@@H]1[C@@H]2CC[C@]2(C)C(c3cncc(F)c3)=CC[C@@H]12` is reported as 3.1 µM (SLCO1B1; transporter uptake, inhibitor).
For `COC(=O)C1CCN(C(=O)c2cccc(NCc3cnc4nc(N)nc(N)c4n3)c2)CC1`, the inhibition was -19.5% (CYP3A4; enzyme activity, inhibitor, luciferase; 10 µM).
With `CN(C(=O)n1cnc(-c2ccc[n+]([O-])c2)c1)C1CCCCC1` the inhibition was about 20% (SLCO1B1; transporter uptake, inhibitor; HEK293; 10 µg/mL).
`O=C(Nc1c2c(cc3c1CCC3)CCC2)NS(=O)(=O)/C=C/c1nccs1` gave an inhibition of 14.6% (CYP1A2; enzyme activity, inhibitor; human, liver microsomes; 2 µM, pH 7.4).
`CCCOC(=O)C1CCN(C(=O)c2ccc(N(C)Cc3cnc4nc(N)nc(N)c4n3)cc2)CC1` has an inhibition of -10.1% (CYP3A4; enzyme activity, inhibitor, luciferase; 10 µM).
The IC50 of `C=CC(=O)Nc1cc(Nc2nccc(Nc3cc(Cl)c(F)cc3C(C)(C)O)n2)c(OC)cc1N1CC[C@@H](N(C)C)C1` is reported as 18.2 µM (CYP3A4; enzyme activity, inhibitor; human, liver microsomes).
`CC(C)(C)OC(=O)NCCCCCC(=O)NCc1cccnc1` gave a ΔTm of -0.2 °C (CYP3A4; thermal stability).
For `NC(=O)C1CCN(C(=O)c2ccc(NCc3cnc4nc(N)nc(N)c4n3)cc2)CC1`, the inhibition was -4.54% (CYP3A4; enzyme activity, inhibitor, luciferase; 10 µM).
`C[C@H]1C[C@H]2[C@@H]3CCC4=CC(=O)C=C[C@]4(C)[C@@]3(Cl)[C@@H](O)C[C@]2(C)[C@@]1(O)C(=O)CO` gave an IC50 of 6.7 µM (SLCO1B1; transporter uptake, inhibitor).
With `CC(C)(C)OC(=O)N[C@H](CSCCC(=O)NCc1cccnc1)Cc1ccccc1` the ΔTm was -1 °C (CYP3A4; thermal stability).
